# Assay results pooled from the literature.
# Compare with care: the assays were run in different laboratories.
# Target: Tyrosine-protein kinase Yes (YES1, Homo sapiens, UniProt P07947)
SMILES,observed,action,technique,concentration,quantity,result
CN1CCN(C(=O)c2ccc(NC(=O)Nc3ccc(N(C)c4ccnc(Nc5ccc(CS(C)(=O)=O)cc5)n4)cc3)cc2)CC1,binding,,competition with immobilised ligand,1 µM,remaining binding,96%
COc1ccc2oc(-c3ccc4nc(N)oc4c3)c/c(=N\c3ccccc3NC(=O)CCN)c2c1,binding,,,1 µM,remaining binding,101%
C=CC(=O)N1CCC[C@@H](n2nc(-c3ccc(Oc4ccccc4)cc3)c3c(N)ncnc32)C1,enzyme activity,inhibitor,,1 µM,inhibition,97%
CCCCC(=O)Nc1ccc(-c2ccc3ncn(CCC)c(=O)c3c2)cn1,binding,,competition with immobilised ligand,0.5 µM,remaining binding,100%
Cc1cc(O)c(-c2ccc([C@@H](C)CN(C)C)cc2)c2c1[nH]c(=O)c1sccc12,enzyme activity,inhibitor,,0.1 µM,inhibition,10.3%
C1=C/COCc2cc(ccc2OCCN2CCCC2)Nc2nccc(n2)-c2cccc(c2)COC/1,binding,,,0.1 µM,remaining binding,71%
CO[C@@H]1[C@H](N(C)C(=O)c2ccccc2)C[C@H]2O[C@]1(C)n1c3ccccc3c3c4c(c5c6ccccc6n2c5c31)C(=O)NC4,enzyme activity,inhibitor,,1 µM,inhibition,39%
Cc1ccc(NC(=O)c2ccnc(C(F)(F)F)c2)cc1-c1cc(OCCO)nc(N2CCOCC2)c1,binding,,competition with immobilised ligand,1 µM,remaining binding,87%
